The source made the active and inactive calls. The rule behind the calls is not given here.
Tests used:
[1] = system: Trypanosoma brucei; test: Antitrypanosomal activity against Trypanosoma brucei Lister 427 assessed as parasite growth inhibition measured after 72 hrs by SYBER green staining based multilabel reader analysis; format: functional, organism-based; details: Lister 427, 72 h
In short: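 Bloodstream-form T. b. brucei Lister 427 were screened first at 4 μM, and compounds giving >50% growth inhibition went on to eight-point dose-response. Viability was read by SYBR green after 72 h, giving EC50. At least three assay replicates were run, each in duplicate, reported as mean ± SD.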

[2] = system: HEK293; test: Cytotoxicity against human HEK293 cells assessed as reduction in cell viability at 20 uM measured after 48 hrs by resazurin reagent based multilabel reader analysis; format: toxicity; details: hek293, 48 h
[3] = Selectivity index, ratio of CC50 for cytotoxicity against human HEK293 cells to EC50 for antitrypanosomal activity against Trypanosoma brucei Lister 427; format: toxicity, cell-based; details: read-out: Ratio CC50/EC50
[4] = system: Trypanosoma brucei; test: Antitrypanosomal activity against Trypanosoma brucei Lister 427 assessed as time required to kill the parasite at 0.5 to 2 uM by hemocytometer cell counting analysis; format: functional; details: dose 0.5-2 µM
In short: (§1)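 Time-to-kill on bloodstream-form Lister 427 parasites. Test compound was used at 1, 2 and 4 μM, and pentamidine at 0.5, 1 and 2 μM. Parasites were counted over time by hemocytometer, with counts normalized to a DMSO negative control. Three replicates, mean ± SD.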

[5] = system: Trypanosoma brucei; test: Antitrypanosomal activity against Trypanosoma brucei Lister 427 assessed as parasite growth inhibition at 1 uM measured for 6 to 48 hrs by SYBER green staining based multilabel reader analysis; format: functional, organism-based; details: time 6-48 hrs
In short: (§2)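 Washout test on bloodstream-form Lister 427 trypanosomes to tell trypanocidal from trypanostatic action. Compound at 1, 2 or 4 μM was incubated for 6, 4 or 2 h respectively, and the parasites were then washed three times. Regrowth and division were monitored for a further 48 h.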

[6] = system: Trypanosoma brucei; test: Antitrypanosomal activity against Trypanosoma brucei Lister 427 assessed as parasite growth inhibition at 2 uM measured for 4 to 48 hrs by SYBER green staining based multilabel reader analysis; format: functional, organism-based; details: time 4-48 hrs; in short: as §2
[7] = system: Trypanosoma brucei; test: Antitrypanosomal activity against Trypanosoma brucei Lister 427 assessed as parasite growth inhibition at 4 uM measured for 2 to 48 hrs by SYBER green staining based multilabel reader analysis; format: functional, organism-based; details: time 2-48 hrs; in short: as §2
[8] = system: Trypanosoma brucei; test: Antitrypanosomal activity against Trypanosoma brucei Lister 427 assessed as time required to kill the parasite at 1 to 4 uM by hemocytometer cell counting analysis; format: functional; details: dose 1-4 µM; in short: as §1
[9] = system: Trypanosoma brucei; test: Antitrypanosomal activity against Trypanosoma brucei Lister 427 assessed as time required to kill the parasite at 2 to 4 uM by hemocytometer cell counting analysis; format: functional; details: dose 2-4 µM; in short: as §1

| Structure (SMILES) | EC50 [1] [µM] | CC50 [2] [µM] | other results |
| --- | --- | --- | --- |
| O=C(/C=C/c1ccccc1)CC(=O)/C=C/c1ccccc1 | > 4 | > 20 | – |
| COc1cc(/C=C2\CCC/C(=C\c3cc(OC)cc(OC)c3)C2=O)cc(OC)c1 | > 4 | 3.7 | – |
| COc1cccc(/C=C/C(=O)/C=C/c2cccc(OC)c2)c1 | > 4 | > 20 | – |
| COc1ccc(/C=C/C(=O)/C=C/c2ccccc2)cc1 | > 4 | 5.49 | – |
| OC(CCc1cccc(Br)c1)CCc1cccc(Br)c1 | > 4 | > 20 | – |
| COc1ccc(/C=C/C(=O)/C=C/c2ccc(OC)cc2)cc1 | > 4 | > 20 | – |
| COc1cc(CCC(=O)CCc2cc(OC)c(OC)c(OC)c2)cc(OC)c1OC | > 4 | > 20 | – |
| Cc1ccc(/C=C/C(=O)/C=C/c2ccc(C)cc2)cc1 | > 4 | > 20 | – |
| O=C(/C=C/c1ccc(Cl)c(Cl)c1)CC(=O)/C=C/c1ccc(Cl)c(Cl)c1 | > 4 | > 20 | – |
| O=C(CCc1ccccc1Cl)CCc1ccccc1Cl | > 4 | > 20 | – |
| COc1cc(/C=C/C(=O)/C=C/c2ccc(O)c(OC)c2)ccc1O | 0.84 | 9.74 | – |
| COc1cccc(/C=C/C(=O)CC(=O)/C=C/c2cccc(OC)c2)c1 | > 4 | > 20 | – |
| COc1ccc(/C=C/C(=O)CC(=O)/C=C/c2ccc(OC)c(OC)c2)cc1OC [TETRAMETHOXYCURCUMIN] | > 4 | > 20 | – |
| OC(CCc1ccccc1Cl)CCc1ccccc1Cl | > 4 | > 20 | – |
| COc1cc(CCC(O)CCc2cc(OC)c(OC)c(OC)c2)cc(OC)c1OC | > 4 | > 20 | – |
| CN(C)c1ccc(/C=C/C(=O)/C=C/c2ccccc2)cc1 | > 4 | 9.79 | – |
| Cc1ccc(CCC(=O)CCc2ccc(C)cc2)cc1 | > 4 | > 20 | – |
| COc1ccc(CCC(O)CCc2ccc(OC)c(OC)c2)cc1OC | > 4 | > 20 | – |
| O=C(/C=C/c1ccc(C(F)(F)F)cc1)CC(=O)/C=C/c1ccc(C(F)(F)F)cc1 | > 4 | > 20 | – |

More lines, main results first:

| EC50 [1] [µM] | Structure (SMILES) | CC50 [2] [µM] | other results |
| --- | --- | --- | --- |
| > 4 | COc1ccc(/C=C/C(=O)CC(=O)/C=C/c2ccc(OC)cc2OC)c(OC)c1 | – | – |
| 0.37 | O=C(/C=C/c1ccccc1)/C=C/c1ccc(O)c(O)c1 | 5.54 | – |
| > 4 | COc1ccc(CCC(=O)CCc2ccc(OC)c(OC)c2)cc1OC | > 20 | – |
| 0.36 | COc1cc(/C=C/C(=O)/C=C/c2cc(OC)c(OC)c(OC)c2)cc(OC)c1OC | 0.3 | – |
| 3.29 | O=C(/C=C/c1cccc(O)c1)CC(=O)/C=C/c1cccc(O)c1 | 6.73 | – |
| 0.2 | O=C1/C(=C/c2ccccc2F)CNC/C1=C\c1ccccc1F | 3.58 | – |
| 0.31 | O=C(/C=C/c1ccccc1Cl)/C=C/c1ccccc1Cl | 4.27 | selectivity ratio [3]: > 10 |
| > 4 | O=C(/C=C/c1cccc(Br)c1)/C=C/c1cccc(Br)c1 | > 20 | – |
| > 4 | O=C(CCc1cccc(Br)c1)CCc1cccc(Br)c1 | > 20 | – |
| 0.012 | N=C(N)c1ccc(OCCCCCOc2ccc(C(=N)N)cc2)cc1 [PENTAMIDINE] | > 4 | Time [4]: >30 h |
| > 4 | Cc1ccc(CCC(O)CCc2ccc(C)cc2)cc1 | > 20 | – |
| 2.51 | O=C(/C=C/c1ccccc1)/C=C/c1ccc(C(F)(F)F)cc1 | > 20 | – |
| 0.66 | COc1cc(/C=C/C(=O)/C=C/c2ccccc2)ccc1O | 5.63 | – |
| 0.24 | COc1cc(/C=C/C(=O)/C=C/c2cc(OC)cc(OC)c2)cc(OC)c1 | 1.45 | – |
| 3.99 | COc1cc(/C=C/C(=O)CC(=O)/C=C/c2cc(OC)c(OC)c(OC)c2)cc(OC)c1OC | – | – |
| 0.42 | COc1ccc(/C=C/C(=O)/C=C/c2ccc(OC)c(OC)c2)cc1OC | 4.55 | selectivity ratio [3]: > 10 |
| 0.41 | COc1ccc(/C=C/C(=O)/C=C/c2ccc(O)c(O)c2)cc1 | 6.61 | – |
| 1.42 | O=C(/C=C/c1ccc(F)cc1)/C=C/c1ccc(F)cc1 | 7.64 | – |
| 1.25 | O=C(/C=C/c1ccccc1)/C=C/c1ccc(O)cc1 | 5.85 | – |
| 0.29 | O=C(/C=C/c1ccccc1)/C=C/c1cccc(O)c1 | 5.79 | – |
| 2.33 | O=C(/C=C/c1ccccc1)/C=C/c1ccc(Br)cc1 | 7.05 | – |
| 3.74 | Cc1ccc(/C=C/C(=O)/C=C/c2ccccc2)cc1 | – | – |
| 2.15 | O=C(/C=C/c1ccccc1)/C=C/c1ccc(Cl)c(Cl)c1 | 11.3 | – |
| 1.93 | O=C(/C=C/c1ccccc1)/C=C/c1ccc(Cl)cc1 | > 20 | – |
| 0.2 | O=C(/C=C/c1ccccc1)/C=C/c1cccc([N+](=O)[O-])c1 | 2.88 | Activity [5]: Active; Activity [6]: Active; Activity [7]: Active; Time [8]: <24 h; Time [9]: <6 h |
| 1.78 | COc1cc(/C=C/C(=O)CC(=O)/C=C/c2ccc(O)c(OC)c2)ccc1O [CURCUMIN] | 5.56 | – |
